A word on the IC50: it is the concentration that gives 50% inhibition.

Format in all cases: functional, cell-based
The test system of one assay is A549. The assay can be described thus: Cytotoxicity against human A549 cells after 72 hrs by alamar blue assay. The following applies: A549, 72 h. In short, it runs like this:
(§1)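 Cells seeded at 800–1000 per well (20–25 cells/µL) and left overnight to attach. Compounds were diluted serially from 10 mM DMSO stocks and tested at 8 final concentrations, 50 to 0.39 µM, in triplicate for 72 h. Vehicle control was 0.5% DMSO. Alamar blue was added to 10% final and fluorescence read after 4 h (ex 530, em 560 nm). Viability was expressed as percent of vehicle, and IC50 taken as 50% kill versus control.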

A further assay has as its system NCI-H157. The assay can be described thus: Cytotoxicity against human NCI-H157 cells after 72 hrs by alamar blue assay. The following applies: NCI-H157, 72 h. Summed up:
as §1

In a further assay the test system is NCI-H460. The assay is described as follows: Cytotoxicity against human H460 cells after 72 hrs by alamar blue assay. Particulars: NCI-H460, 72 h. In short, it runs like this:
as §1
On the technique in general: Alamar Blue is a resazurin reagent that responds to reducing activity.

For the next assay, the system named is NCI-H1792. The assay is described as follows: Cytotoxicity against human NCI-H1792 cells after 72 hrs by alamar blue assay. The following applies: NCI-H1792, 72 h. In short, it runs like this:
as §1

Assay [1] is described as follows: Cytotoxicity against human H266 cells after 72 hrs by alamar blue assay. Particulars: H266, 72 h. In short, it runs like this:
as §1

The subject of the next assay is HOP-62. The assay can be described thus: Cytotoxicity against human HOP62 cells after 72 hrs by alamar blue assay. Particulars: HOP-62, 72 h. In short, it runs like this:
as §1

For the next assay, the system named is NCI-H1299. The assay is described as follows: Cytotoxicity against human NCI-H1299 cells after 72 hrs by alamar blue assay. The following applies: NCI-H1299, 72 h. In short, it runs like this: as §1
A short description of assay [2]: Cytotoxicity against human 292G cells after 72 hrs by alamar blue assay. In short, it runs like this: as §1
The next assay relates to Calu-1. The assay is described as follows: Cytotoxicity against human Calu1 cells after 72 hrs by alamar blue assay. The following applies: Calu-1, 72 h. In short, it runs like this:
as §1

The next assay has as its system LOX IMVI. The assay is described as follows: Cytotoxicity against human LOXIMVI cells after 72 hrs by alamar blue assay. Summed up: as §1
The test system of the next assay is M14. The assay is described as follows: Cytotoxicity against human M14 cells after 72 hrs by alamar blue assay. The following applies: M14, 72 h. Summed up:
as §1

A further assay relates to HeLa. The assay can be described thus: Cytotoxicity against human HeLa cells after 72 hrs by alamar blue assay. In short, it runs like this:
as §1

A short description of assay [3]: Cytotoxicity against human M4E cells after 72 hrs by alamar blue assay. In short, it runs like this: as §1
Assay [4] is described as follows: Cytotoxicity against human SKBR cells after 72 hrs by alamar blue assay. In short, it runs like this:
as §1

Molecules are shown by their SMILES.

Consider `COc1cc(/C=C/C(=O)OCCCCOc2no[n+]([O-])c2S(=O)(=O)c2ccccc2)ccc1O`, for which the IC50 was found to be 0.4 µM in the assay on A549; 0.42 µM with NCI-H157; 0.45 µM with NCI-H460; 0.42 µM in the assay with NCI-H1792; 0.4 µM in [1]; 0.41 µM with HOP-62. For the same compound, the IC50 in the assay on NCI-H1299 came out at 0.42 µM; in [2], 1.93 µM; in the assay on Calu-1 it was 0.41 µM; in the assay on LOX IMVI, 0.44 µM; in the assay with M14 it was 0.4 µM; in the assay on HeLa, 0.46 µM. Besides, the IC50 in [3] was 0.84 µM; in [4] it was 0.42 µM.

Take `COc1cc(/C=C/C(=O)OCCCCCCO[N+](=O)[O-])ccc1O`: the IC50 in the assay on A549 is 37.4 µM; in the assay on NCI-H157, 32.1 µM; with NCI-H460, > 50 µM; in the assay on NCI-H1792, 48.7 µM; in assay [1], > 50 µM; in the assay with HOP-62 it was > 50 µM. In addition, the concentration for half-maximal inhibition (IC50) is > 50 µM in the assay with NCI-H1299; > 50 µM in assay [2]; > 50 µM with Calu-1; > 50 µM in the assay with LOX IMVI; > 50 µM in the assay with M14; 16.3 µM with HeLa. For the same compound, the half-maximal inhibitory concentration (IC50) in assay [3] was > 50 µM; in assay [4], 15.2 µM.

Take `CC(C)CCOC(=O)/C=C/c1ccc(O)c(O)c1`: the IC50 with A549 is 8.76 µM; with NCI-H157, 8.25 µM; with NCI-H460, 16.5 µM; in the assay with NCI-H1792, 31.9 µM; in [1], 33.8 µM; in the assay on HOP-62, 15.7 µM. In addition, the half-maximal inhibitory concentration (IC50) in the assay on NCI-H1299 turned out to be 17.9 µM; in assay [2], 27.6 µM; with Calu-1, 20.2 µM; in the assay with LOX IMVI, 8.03 µM; in the assay on M14, 30.6 µM; in the assay with HeLa, 9.39 µM. Moreover, the half-maximal inhibitory concentration (IC50) in assay [3] came to 29.1 µM; in [4], 13.1 µM.

As to `COc1cc(/C=C/C(=O)Oc2cccc(OCc3c(-c4ccccc4)no[n+]3[O-])c2)ccc1O`, the IC50 is 0.72 µM with A549; 24.7 µM in the assay on NCI-H157; 11.6 µM with NCI-H460; > 50 µM with NCI-H1792; > 50 µM in assay [1]; > 50 µM in the assay on HOP-62. The half-inhibitory concentration (IC50) was > 50 µM in the assay on NCI-H1299; > 50 µM in [2]; > 50 µM in the assay on Calu-1; 49.4 µM in the assay on LOX IMVI; > 50 µM with M14; > 50 µM in the assay with HeLa. Moreover, the IC50 in [3] was determined as 44.6 µM; in assay [4], 14.2 µM.

As to `COc1cc(/C=C/C(=O)OCCCO[N+](=O)[O-])ccc1O`, the concentration for half-maximal inhibition (IC50) amounted to 13.2 µM in the assay with A549; 20.5 µM with NCI-H157; 29 µM in the assay on NCI-H460; 28.5 µM in the assay with NCI-H1792; 44 µM in assay [1]; 19.4 µM with HOP-62. Moreover, the IC50 in the assay on NCI-H1299 was 28.3 µM; in assay [2], 39.4 µM; with Calu-1, > 50 µM; in the assay on LOX IMVI it was 29.5 µM; with M14, 42.6 µM; in the assay with HeLa, 6.7 µM. For the same compound, the 50% inhibitory concentration (IC50) in assay [3] was 18.4 µM; in assay [4], 17.2 µM.

Take `COc1cc(/C=C/C(=O)OCCOCCOc2no[n+]([O-])c2S(=O)(=O)c2ccccc2)ccc1O`: the concentration for half-maximal inhibition (IC50) in the assay on A549 worked out at 0.41 µM; in the assay on NCI-H157, 0.44 µM; in the assay with NCI-H460, 0.43 µM; in the assay on NCI-H1792, 1.07 µM; in assay [1], 0.42 µM; with HOP-62 it was 0.48 µM. The concentration for half-maximal inhibition (IC50) in the assay with NCI-H1299 was 0.49 µM; in [2] it was 2.88 µM; in the assay on Calu-1, 0.45 µM; in the assay on LOX IMVI, 0.42 µM; in the assay on M14, 0.41 µM; in the assay with HeLa it was 0.43 µM. The IC50 in assay [3] amounted to 1.12 µM; in assay [4] it was 0.41 µM.

Turning to `COc1cc(/C=C/C(=O)OC(C)CCOc2no[n+]([O-])c2S(=O)(=O)c2ccccc2)ccc1O` (stereo not drawn), the IC50 is 0.42 µM in the assay on A549; 0.41 µM with NCI-H157; 0.42 µM in the assay with NCI-H460; 0.4 µM in the assay with NCI-H1792; 0.43 µM in assay [1]; 0.42 µM in the assay on HOP-62. The IC50 came out at 0.41 µM with NCI-H1299; 1.77 µM in assay [2]; 0.45 µM in the assay with Calu-1; 0.41 µM in the assay on LOX IMVI; 0.41 µM with M14; 0.4 µM in the assay with HeLa. Moreover, the concentration for half-maximal inhibition (IC50) turned out to be 1.18 µM in [3] and 0.4 µM in assay [4].

Turning to `CCCOC(=O)/C=C/c1ccc(O)c(O)c1`, the half-maximal inhibitory concentration (IC50) came out at 4.39 µM with A549; 7.16 µM in the assay with NCI-H157; 7.01 µM in the assay with NCI-H460; 22.1 µM in the assay on NCI-H1792; 34.4 µM in [1]; 7.81 µM in the assay on HOP-62. Moreover, the concentration for half-maximal inhibition (IC50) was 5.85 µM in the assay with NCI-H1299; 7.58 µM in assay [2]; 17.7 µM in the assay with Calu-1; 7.5 µM with LOX IMVI; 13.5 µM with M14; 1.51 µM with HeLa. Moreover, the values for the half-maximal inhibitory concentration (IC50) in assay [3] and in assay [4] were 12.4 µM and 3.87 µM, respectively.

Turning to `CCCCOC(=O)/C=C/c1ccc(O)c(OC)c1`, the IC50 in the assay with A549 came out at 8.23 µM; in the assay on NCI-H157, 9.03 µM; in the assay with NCI-H460, 19.4 µM; with NCI-H1792, 15 µM; in [1] it was 18.3 µM; in the assay on HOP-62 it was 14.9 µM. In addition, the IC50 with NCI-H1299 turned out to be 8.23 µM; in assay [2], 22.9 µM; in the assay on Calu-1 it was 17.2 µM; in the assay on LOX IMVI it was 19.3 µM; in the assay with M14, 18.1 µM; in the assay on HeLa, 10.3 µM. Moreover, the concentration for half-maximal inhibition (IC50) was 15 µM in [3] and 13.2 µM in assay [4].

Turning to `COc1cc(/C=C/C(=O)OCCCO[N+](=O)[O-])ccc1OCCCO[N+](=O)[O-]`, the IC50 in the assay on A549 was 15.8 µM; in the assay with NCI-H157, > 50 µM; in the assay with NCI-H460 it was > 50 µM; with NCI-H1792 it was > 50 µM; in assay [1] it was > 50 µM; in the assay on HOP-62, > 50 µM. Moreover, the concentration for half-maximal inhibition (IC50) with NCI-H1299 was > 50 µM; in assay [2] it was > 50 µM; in the assay on Calu-1 it was 1.42 µM; in the assay on LOX IMVI, > 50 µM; in the assay on M14, > 50 µM; in the assay on HeLa, 3.62 µM. For the same compound, the IC50 in assay [3] and in [4] was > 50 µM throughout.

Turning to `COc1cc(/C=C/C(=O)OCCCCCO[N+](=O)[O-])ccc1OCCCCCO[N+](=O)[O-]`, the IC50 (in the assay on A549; in the assay with NCI-H157; with NCI-H460; in the assay on NCI-H1792; in assay [1]; with HOP-62) was > 50 µM each time. The IC50 (in the assay on NCI-H1299; in [2]; with Calu-1; in the assay on LOX IMVI; in the assay with M14; in the assay with HeLa) was > 50 µM in each case. Moreover, the IC50 in assay [3] and in assay [4] was > 50 µM throughout.

As for `CC(C)OC(=O)/C=C/c1ccc(O)c(O)c1`, the half-inhibitory concentration (IC50) was > 50 µM with A549; 11 µM in the assay with NCI-H157; 10.5 µM in the assay with NCI-H460; > 50 µM in the assay with NCI-H1792; > 50 µM in assay [1]; > 50 µM with HOP-62. The IC50 is 30.8 µM in the assay on NCI-H1299; > 50 µM in assay [2]; > 50 µM in the assay with Calu-1; > 50 µM with LOX IMVI; > 50 µM in the assay with M14; 9.65 µM with HeLa. The values for the IC50 in assay [3] and in assay [4] were > 50 µM and 31.5 µM, respectively.

Values taken from ChEMBL document CHEMBL2086326, “Biological activity evaluation and structure-activity relationships analysis of ferulic acid and caffeic acid derivatives for anticancer” (Bioorg Med Chem Lett, 2012).
